HTRA1 inh = blocks human HTRA1 serine peptidase. recombinant HTRA1, FP-rhodamine activity-based probe, fluorescence polarization. inhibition, % at 5.96 µM. 340,000 compounds, 0.5% hits. Q92743; in the data active means inhibition above about 36%;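 further: 0% = enzyme with DMSO and 100% = wells lacking enzyme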
ABHD4 inh = inhibits mouse alpha/beta hydrolase domain 4; purified mABHD4, FP-Rh probe fluorescence polarization; Q8VD66; AID 720543; 370,000 compounds, 0.54% hits; inhibition, % at 8.92 µM;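 active means inhibition exceeding the mean over every tested compound plus 3 SD, cut at about 30% in these data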;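 further: 0% = plate median of compound wells and 100% = S159A mutant with DMSO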
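Doses – 8.92 µM, single dose · Material – wild-type mouse ABHD4 protein · Replication – single well per compound (singlicate) · Measure – percent inhibition of probe binding, normalized to plate controls · Schedule – 45 min compound pre-incubation plus 60 min probe step, 25 °C · Detection – fluorescence polarization with parallel and perpendicular emission, 525/598 nm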
rCAG binder = r(CAG) repeat RNA binding | TO-PRO-1 dye displacement fluorescence | inhibition, % at 3 µM | 370,000 compounds, 1.3% hits | AID 651821;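 active means inhibition above the plate cutoff, the mean of all test compounds on that plate plus 3 SD, cut at about 35% in these data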;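 further: 0% = DMSO alone and 100% = 100 µM mitoxantrone as full dye displacement; higher means more dye released from RNA so lower well fluorescence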
TCR-CD3 inh = blocks the human TCR-CD3 interaction. TAMRA-labeled TCR probe fluorescence, biochemical. inhibition, % at 9.4 µM. 360,000 compounds, 0.37% hits; in the data active means inhibition above about 19%;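 further: recombinant mutant TCR 2C K166C tagged with TAMRA read by polarization; 0% = receptor in buffer alone and 100% = receptor with positive control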
SIAE inh = human SIAE inhibition, primary screen | SIAE FP-Rh probe binding, fluorescence polarization | inhibition, % at 9.66 µM | 370,000 compounds, 0.69% hits;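 active means inhibition above a cutoff: mean of compounds within the control limits plus 3 SD of those, cut at about 17% in these data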;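 further: 0% = plate median of compound wells and 100% = probe without SIAE protein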
PRMT1 FP inh = inhibitors of human PRMT1 | AID 652257 | Q99873 | inhibition, % at 2.79 µM | 370,000 compounds, 1.3% hits | recombinant PRMT1, activity-based probe fluorescence polarization;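 active means inhibition above about 21% made by adding two undisclosed values, limit read from the data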
Target sequence (Q99873 whole entry, looked up): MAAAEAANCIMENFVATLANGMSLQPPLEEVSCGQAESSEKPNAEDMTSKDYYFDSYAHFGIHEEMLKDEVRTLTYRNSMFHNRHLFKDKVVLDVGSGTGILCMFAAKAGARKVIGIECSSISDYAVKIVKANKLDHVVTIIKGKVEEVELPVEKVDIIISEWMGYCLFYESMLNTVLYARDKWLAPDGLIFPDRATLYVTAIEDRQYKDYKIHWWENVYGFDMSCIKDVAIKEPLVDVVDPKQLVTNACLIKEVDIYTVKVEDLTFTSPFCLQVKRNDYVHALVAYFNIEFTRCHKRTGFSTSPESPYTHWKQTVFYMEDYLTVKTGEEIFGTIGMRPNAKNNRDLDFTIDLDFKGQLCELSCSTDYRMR
SIAE confirm = confirmation of human SIAE inhibitors; shares compounds with SIAE inh; SIAE FP-Rh activity-based probe, fluorescence polarization; inhibition, % at 9.66 µM; 2,300 compounds, 13% hits;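 active means mean inhibition of the replicates above the hit cutoff set in the primary screen, cut at about 17% in these data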;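 further: 0% = SIAE with DMSO and probe and 100% = probe without SIAE; inhibitors lower polarization as more probe stays unbound to SIAE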
Numbers without * were called inactive; . = no result shown. Only some compounds are listed: those with a hit (about 3.5% of all), similar ones and a draw of the others.

SMILES | HTRA1 inh | ABHD4 inh | rCAG binder | TCR-CD3 inh | SIAE inh | PRMT1 FP inh | SIAE confirm
CCOc1ccc2c(c1)c(N=Nc1cccc(C(=O)O)c1)c(O)n2C | -2 | 24 | 11 | 2 | -6 | 0 | .
Cc1cc(C)cc(N(CC(=O)NC2CCC(C)CC2)S(=O)(=O)c2ccccc2)c1 (stereo not drawn) | . | 15 | 2 | . | -6 | 2 | .
COc1cc(S(=O)(=O)NCc2ccccc2)ccc1F | -2 | 0 | 0 | -5 | 19* | -2 | -3
Nc1c(C(=O)NCCc2ccccc2)sc2nc(N3CCOCC3)c3c(c12)CCCC3 | -43 | 13 | 8 | 4 | 13 | 13 | .
CCOC(=O)[C@@]12CN(C(=O)OC(C)(C)C)CC=C1N(Cc1ccc(OC)cc1)C(=O)[C@H]2CC(=O)N1CCCCC1 | . | 10 | 0 | . | 1 | 4 | .
COc1cc(/C=N/Nc2ccc(C(F)(F)F)cn2)cc(OC)c1O | 11 | 17 | 5 | 1 | 18* | 4 | 8
Fc1ccc(C2Nc3cccc4cccc(c34)N2)cc1 | 12 | 9 | 8 | 1 | 19* | 9 | 10
CN(c1ccccc1)S(=O)(=O)c1cccc(C(=O)NCCc2ccc(O)c(O)c2)c1 | 25 | 28 | 16 | -3 | 17* | 14 | 2
COC(=O)c1[nH]c2ccc(Cl)cc2c1NC(=O)CN1CCC(C(N)=O)CC1 | . | 5 | 2 | -2 | 22* | -2 | -5
CCCOc1ccc(/C=C/c2[nH]c(=O)[nH]c(=O)c2[N+](=O)[O-])cc1OCC | 1 | -2 | -3 | -4 | -1 | 0 | .
COC(=O)[C@]12C[C@H](CC(=O)NCCCN3CCCC3=O)C(=O)N(Cc3ccccc3)C1=C[C@H](C(C)C)O[C@@H]2C1CC1 | . | 3 | -1 | 7 | 20* | -1 | -3
CCOC(=O)[C@@]12CCCC3=C1N(CCC3)C(=O)[C@H]2CC(=O)N1CCOCC1 | . | 0 | 2 | . | 0 | 2 | .
N#CC(=C1C=C(Br)C(=NO)C=C1Cl)c1ccc(Cl)cc1 | -16 | 19 | 20 | 4 | 33* | 14 | 50*
O=C(CSc1n[nH]c(-c2cccnc2)n1)OC1CCCCC1 | -3 | -4 | -5 | -4 | 18* | 2 | -3
Cc1[nH]c2ccccc2c1/C=N/Nc1nc2ccccc2[nH]1 | . | 24 | 12 | -1 | 32* | -6 | 37*
S=C(NCCCc1cnc[nH]1)NCCCN(Cc1ccc(Cl)cc1)c1ccc(Br)cn1 | . | 9 | 8 | -3 | 17* | 0 | 27*
CC[n+]1ccc(C[n+]2ccccc2)c2ccccc21 | -4 | 6 | -1 | -2 | 20* | 2 | 22*
CCC(C)[C@H](NC(=O)Nc1ccccc1F)C(=O)OC (stereo partly drawn) | -2 | 3 | 2 | 6 | 22* | -2 | 0
COc1ccccc1CNC(=O)C1CCCN(S(=O)(=O)c2cccs2)C1 (stereo not drawn) | 4 | 3 | 0 | 3 | -9 | 4 | .
COc1ccc(-c2cc(NC(=O)Cc3c(C)[nH]c4ccccc34)ccc2Nc2cccnc2)cc1OC | . | 5 | 16 | 0 | 17* | 2 | 6
Cn1cccc1-c1cc(C(=O)N/N=C/c2ccccc2Cl)[nH]n1 | -20 | -6 | 5 | -3 | 0 | 9 | .
Cc1cccc(-c2nc(Nc3ccc(N4CCOCC4)cc3)c3ccccc3n2)c1 | 15 | 9 | 8 | -2 | 30* | -1 | 6
O=C(O)/C=C/c1cn(Cc2ccccc2)nc1-c1ccccc1 | 3 | -3 | 0 | 2 | 19* | -2 | 2
CC(=O)Nc1c(-c2ccc(F)cc2)nc2ncccn12 | . | -5 | 4 | . | 3 | 1 | .
COc1ccc(O)c(/C=N/n2c(-c3ccco3)csc2=Nc2cccnc2)c1 | -2 | 18 | 3 | -1 | 10 | 4 | .
SMILES | HTRA1 inh | ABHD4 inh | rCAG binder | TCR-CD3 inh | SIAE inh | PRMT1 FP inh | SIAE confirm
Cc1sc(NC(=O)CSc2nc(O)cc(=O)[nH]2)nc1-c1ccccc1 | -10 | 10 | 32 | -2 | -9 | 3 | .
COc1ccc(NC(=O)C2Cc3cccc(OC)c3O/C2=N\O)cc1 (stereo not drawn) | 1 | 4 | -1 | 0 | -9 | 1 | .
CN(C)Cc1c(O)ccc2c(=O)c(-c3ccc(Cl)cc3)coc12 | 3 | 2 | 3 | 10 | -4 | -1 | .
Cc1nc(NN)c2c3c(sc2n1)COC(C)(C)C3 | 2 | 4 | 2 | -3 | 27* | 1 | 3
CCN(CC)CCOc1nc(C)nc2c1oc1ccccc12 | -3 | 0 | -1 | 0 | 18* | -3 | 3
COc1ccc(/C=C/C(=O)NC(=S)NNC(=O)c2cccnc2)cc1 | 2 | 11 | 10 | 17 | 21* | -2 | 1
COc1ccc(C(=O)NC(=S)Nc2cccc3cc(O)ccc23)cc1OC | -13 | 4 | 30 | -3 | 28* | 4 | 6
O=C(OC12CCCN(C1)/C(=C/c1cccnc1)C2)c1ccc(F)cc1 (stereo not drawn) | . | 1 | 0 | . | -1 | -1 | .
N=C1/C(=C/c2cccn2CCOc2ccccc2)C(=O)N=C2SC=C(c3ccccc3)N12 | -53 | -24 | 30 | -4 | -3 | -2 | .
CC1=C(C(=O)OC2CCCCC2)C(c2ccc(C)o2)C2=C(CCCC2=O)N1 (stereo not drawn) | -2 | -13 | 3 | -8 | 4 | 3 | .
CCOC(=O)c1c(N)sc2c1CCCC2 | -1 | 4 | 5 | 4 | 2 | 6 | .
COc1ccc(NC(=O)C(Cl)=C(Cl)Cl)cn1 | -2 | -3 | -3 | 4 | 0 | -1 | .
CCN(CC(=O)c1c(N)n(C)c(=O)n(C)c1=O)c1cccc2ccccc12 | 10 | 13 | 9 | -5 | 20* | 1 | 7
Cn1c(=O)cc(OCC(=O)N2CCN(c3ccccc3Cl)CC2)c2ccccc21 | . | 6 | 1 | . | 8 | -1 | .
COc1ccc(-n2nnnc2C2c3ccccc3C(=O)N2C2CCN(Cc3ccccc3)CC2)cc1 (stereo not drawn) | . | 2 | 1 | 5 | 21* | -3 | 4
O=C(COC(=O)Cc1ccc(F)cc1)Nc1ccc2[nH]c(=O)[nH]c2c1 | 1 | 1 | 3 | 8 | 18* | -2 | 2
N#CCC(=O)Nc1ccc(C(=O)OC(C(=O)Nc2ccc([N+](=O)[O-])cc2Br)c2ccccc2)cc1 (stereo not drawn) | -58 | -61 | 31 | 17 | -118 | 1 | .
Cc1nn(CC(=O)N2CCN(S(=O)(=O)c3ccccc3)CC2)c(C)c1[N+](=O)[O-] | 1 | -1 | 1 | 5 | 18* | -4 | 2
COC(=O)[C@]12C[C@H](CC(=O)NCCCN3CCCC3=O)C(=O)N(Cc3cccc4ccccc34)C1=C[C@H](C(C)C)O[C@@H]2C1CC1 | . | 0 | 5 | . | -1 | 2 | .
Cc1ccccc1Cn1cc(CN2[C@@H](C)COc3cc(Br)ccc3S2(=O)=O)nn1 | . | -3 | 0 | . | 4 | -3 | .
CC(C)(C)c1ccc(C(=O)NNc2ccc(F)cc2F)cc1 | -1 | -14 | 0 | -1 | 22* | 1 | -4

Source: PubChem
